Source: ChEMBL document CHEMBL1914407, “New dammarane-type glucosides as potential activators of AMP-activated protein kinase (AMPK) from Gynostemma pentaphyllum” (Bioorg Med Chem, 2011)
Activity calls are given as the source filed them.

What was measured:
L6 [1] = assay: Induction of AMPK-alpha phosphorylation at thr172 in rat L6 cells at 150 uM by Western blot analysis in presence of 10 uM of AMPK inhibitor; assay type: cell-based
How it was run: (§1)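 L6 myotubes pretreated 10 min with the AMPK inhibitor compound C (10 µM), then exposed to compound for 2 h (DMSO vehicle). Lysates immunoblotted for phospho-AMPKα1/2 (Thr172) and total AMPK.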

L6 [2] = assay: Induction of AMPK-alpha phosphorylation at thr172 in rat L6 cells after 2 hrs by Western blot analysis; assay type: cell-based
How it was run: (§2)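 Differentiated L6 myotubes treated 2 h with a range of compound concentrations (DMSO vehicle), then lysed in pH 8.0 Tris buffer containing NP-40, EDTA, DTT, PMSF, orthovanadate, NaF and protease inhibitors. Immunoblotted for phospho-AMPKα1/2 (Thr172), total AMPK, phospho-ACC (Ser79) and total ACC.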

L6 [3] = assay: Increase in beta-oxidation in rat L6 cells assessed as tritiated water production at 150 uM by scintillation counting; assay type: functional, cell-based
How it was run: (§3)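 Fatty acid β-oxidation measured in differentiated L6 myotubes treated with compound, using DMSO as vehicle control. 3H2O formed was quantified in a scintillation counter.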

L6 [4] = assay: Induction of AMPK alpha-mediated ACC phosphorylation at ser79 in rat L6 cells after 2 hrs by Western blot analysis; assay type: cell-based; how it was run: as §2
L6 [5] = assay: Increase in AMPK alpha-mediated GLUT4 translocation into plasma membrane in rat L6 cells assessed as [3H]2-deoxy-glucose uptake after 2 hrs by scintillation counting relative to control; assay type: cell-based
How it was run: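 2-Deoxy-[3H]D-glucose added for 10 min, then three ice-cold 0.9% NaCl washes. Cytochalasin B (10 µM) blank subtracted. Cells collected in 0.05 N NaOH and counted by scintillation. Expressed as pmol 2-DG/min/mg protein or fold over control. Mean ± S.D. of three experiments.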

L6 [6] = assay: Increase in beta-oxidation in rat L6 cells assessed as tritiated water production at 12 uM by scintillation counter method; assay type: functional, cell-based; how it was run: as §3
L6 [7] = assay: Induction of AMPK-alpha phosphorylation at thr172 in rat L6 cells at 12 uM by Western blot analysis in presence of 10 uM of AMPK inhibitor; assay type: cell-based; how it was run: as §1

Measured: Activity

CC(C)=CC/C=C(\C)[C@H]1CC[C@]2(C)[C@@H]1[C@H](O)C[C@@H]1[C@@]3(C)C[C@@H](O)[C@H](O[C@@H]4O[C@H](CO)[C@@H](O)[C@H](O)[C@H]4O[C@@H]4O[C@H](CO)[C@@H](O)[C@H](O)[C@H]4O)C(C)(C)[C@@H]3CC[C@]12C
active: L6 [1] | L6 [2] Dose-dependent effect | L6 [3] | L6 [4] Dose-dependent effect | L6 [5] Dose-dependent effect

C=C(CCC=C(C)C)[C@H]1CC[C@]2(C)[C@@H]1[C@H](O)C[C@@H]1[C@@]3(C)C[C@@H](O)[C@H](O[C@@H]4O[C@H](CO)[C@@H](O)[C@H](O)[C@H]4O[C@@H]4O[C@H](CO)[C@@H](O)[C@H](O)[C@H]4O)C(C)(C)[C@@H]3CC[C@]12C
active: L6 [2] Dose-dependent effect | L6 [6] | L6 [7] | L6 [4] Dose-dependent effect | L6 [5] Dose-dependent effect
